# In ChEMBL document CHEMBL1146073, “A pyridazine series of alpha2/alpha3 subtype selective GABA A agonists for the treatment of anxiety” (J Med Chem, 2006):
# The source made the active and inactive calls. The calls are words filed in the database; no cut-off is given here.
# Experiments:
# Rattus norvegicus [1] = assay: Anxiolytic activity in rat plus-maze assay at 1 mg/kg, po; assay type: functional, organism-based; design: dose 1 mg/kg
# How it was run: (§1)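 Rats given vehicle (0.5% methyl cellulose) or compound orally; chlordiazepoxide 5 mg/kg ip as positive control. Placed on elevated plus maze 30 min after dosing; time on open arms recorded as anxiety index. Significance versus vehicle at p < 0.05; mean ± SEM, n = 16-18/group.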
# [2] = target: T1, GABA-A receptor; anion channel (Rattus norvegicus) (UniProt O09028+P15431+P18506+P18508+P19969+P20236+P23574+P23576+P28471+P28473+P30191+P62813+P63079+P63138+Q91ZM7+Q9ES14); assay: Receptor occupancy in vivo by displacement of [3H]Ro-151788 binding from GABA-A receptor in rat at 0.1 mg/kg, po; assay type: functional, organism-based; design: dose 0.1 mg/kg
# How it was run: (§2)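 Rat in vivo occupancy measured by [3H]Ro 15-1788 binding after oral dosing. Rats taken as a subgroup after the plus-maze trial, i.e. 30 min post-dose or later. ED50 derived from dose-dependent occupancy. Mean ± SEM, n = 5-10/group.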
# [3] = target: T1, GABA-A receptor; anion channel (Rattus norvegicus); assay: Receptor occupancy in vivo by displacement of [3H]Ro-151788 binding from GABA-A receptor in rat at 1 mg/kg, po; assay type: functional, organism-based; design: dose 1 mg/kg; how it was run: as §2
# Rattus norvegicus [4] = assay: Anxiolytic activity in rat plus-maze assay at 1 mg/kg, po
# [5] = Half life in Rhesus monkey; assay type: ADME, organism-based, Macaca mulatta; conditions: in vivo
# How it was run: (§3)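 Pharmacokinetics from six animals per species: three dosed iv and three dosed po.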
# [6] = Oral bioavailability in Rhesus monkey; assay type: ADME, organism-based, Macaca mulatta; conditions: in vivo; how it was run: as §3
# Rattus norvegicus [7] = assay: Anxiolytic activity in rat plus-maze assay at 0.3 mg/kg, po; assay type: functional, organism-based; design: dose 0.3 mg/kg; how it was run: as §1
# [8] = target: T1, GABA-A receptor; anion channel (Rattus norvegicus); assay: Receptor occupancy in vivo by displacement of [3H]Ro-151788 binding from GABA-A receptor in rat at 0.3 mg/kg, po; assay type: functional, organism-based; design: dose 0.3 mg/kg; how it was run: as §2
# [9] = target: GABA-A receptor; alpha-5/beta-3/gamma-2 (Homo sapiens) (UniProt P18507+P28472+P31644); assay: Efficacy against recombinant human GABA-Aalpha5 plus beta-3-gamma-2 expressed in L(tk-) cells by whole cell patch clamp method; assay type: functional, cell-based
# How it was run: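 Whole-cell patch clamp on αxβ3γ2 receptors stably expressed in L(tk-) cells, measuring the effect on current evoked by an EC20-equivalent of GABA. Reported relative to full agonist chlordiazepoxide (=1.0), or as direct percent modulation of the EC20 control, with inverse agonism given as percent. Mean of at least four independent experiments.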
structure (smiles),measurement,setting,value
Fc1cnc(-c2cc(-c3ccc(F)c(-c4ncccc4F)c3)cnn2)c(F)c1,Activity,Rattus norvegicus [1],Active
same,Activity,[2],57%
Fc1cnc(-c2cc(-c3ccc(F)c(-c4ncc(F)cc4F)c3)cnn2)c(F)c1,Activity,[3],71%
same,Activity,Rattus norvegicus [4],Active
Fc1cnc(-c2cc(-c3cnnc(-c4c(F)cncc4F)c3)ccc2F)c(F)c1,half-life,[5],8.4 h
same,bioavailability,[6],46%
same,Activity,Rattus norvegicus [7],Active
same,Activity,[8],56%
same,Efficacy,[9],-5%
